Assay [1] in a line: Inhibition of human ACE Ndom389 mutant preincubated for 30 mins followed by Z-FHL substrate addition measured after 15 mins by fluorimetric method. In short, it runs like this: (§1)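 Enzyme diluted from frozen stock to 10 nM (Ndom389, line 1) or 5 nM (tACE Δ36NJ, line 2) in 100 mM potassium phosphate pH 8.3, 300 mM NaCl, 10 μM ZnSO4, 1 mg/ml albumin. Compounds (10-fold series 100 μM–1 nM, then 9-point two-fold series) preincubated with enzyme 1:1, 30 min, room temperature. 1 mM Z-FHL added, 40 °C, 15 min. OPA/NaOH derivatisation, HCl quench. Fluorescence ex 360/em 485 nm, triplicate wells. IC50 from activity curves, converted to Ki.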

The nature of assay [2]: Inhibition of human testis ACE delta36NJ mutant preincubated for 30 mins followed by Z-FHL substrate addition measured after 15 mins by fluorimetric method. In outline:
as §1

The species entered for the next assay is Homo sapiens. The assay can be described thus: Selectivity ratio of Ki for human testis ACE delta36NJ mutant to Ki for human ACE Ndom389 mutant. In outline: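 Ki for each domain calculated from IC50 values obtained by Z-FHL hydrolysis assay (Ndom389 10 nM, tACE Δ36NJ 5 nM; 30 min room temperature preincubation, 15 min at 40 °C, OPA fluorescence ex 360/em 485 nm, triplicate). Ratio of C-domain Ki to N-domain Ki.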

SMILES strings stand for the structures.

On to `C[C@H](N[C@H](C(=O)O)[C@@H]1CCCN1C(=O)c1ccc(C(=O)O)cc1)C(=O)N1CCC[C@H]1C(=O)O`, for which the Ki was found to be 16.9 nM in assay [1] and 2.29 nM in assay [2]. For the same compound, the Ratio Ki in the assay filed under Homo sapiens was determined as 0.14.

In the case of `C[C@H](N[C@H](C(=O)O)[C@@H]1CCCN1C(=O)c1ccc(N)cc1)C(=O)N1CCC[C@H]1C(=O)O`, the Ki turned out to be 3.37 nM in assay [1] and 0.22 nM in assay [2]. Further, in the assay listed under Homo sapiens, the Ratio Ki amounted to 0.07.

As to `C[C@H](N[C@H](C(=O)O)[C@@H]1CCCN1C(=O)CN)C(=O)N1CCC[C@H]1C(=O)O`, the results for the Ki in assay [1] and in assay [2] were 279 nM and 44.4 nM, respectively. The Ratio Ki in the assay listed under Homo sapiens was found to be 0.16.

`C[C@H](N[C@H](C(=O)O)[C@@H]1CCCN1C(=O)c1ccccc1)C(=O)N1CCC[C@H]1C(=O)O`: the figures for the inhibition constant Ki in assay [1] and in assay [2] were 4.45 nM and 0.31 nM, respectively. The Ratio Ki in the assay filed under Homo sapiens was 0.07.

For `C[C@H](N[C@H](C(=O)O)[C@@H]1CCCN1C(=O)[C@@H](N)CC(=O)O)C(=O)N1CCC[C@H]1C(=O)O`, the inhibition constant Ki in assay [1] was 11.4 nM; in assay [2], 961 nM. For the same compound, the Ratio Ki in the assay filed under Homo sapiens is 83.9.

For the compound `C[C@H](N[C@H](C(=O)O)[C@@H]1CCCN1C(=O)[C@@H](N)Cc1ccccc1)C(=O)N1CCC[C@H]1C(=O)O`, the Ki in assay [1] is 70.3 nM; in assay [2] it was 168 nM. Also, the Ratio Ki in the assay filed under Homo sapiens turned out to be 2.39.

As for `C[C@H](N[C@H](C(=O)O)[C@@H]1CCCN1C(=O)[C@@H](N)CCC(=O)O)C(=O)N1CCC[C@H]1C(=O)O`, the Ki stood at 9.63 nM in assay [1] and 17.4 nM in assay [2]. The Ratio Ki in the assay listed under Homo sapiens stood at 1.81.

(Values after ChEMBL document CHEMBL4028915, “The Design and Development of a Potent and Selective Novel Diprolyl Derivative That Binds to the N-Domain of Angiotensin-I Converting Enzyme” (J Med Chem, 2018).)
